ChEMBL document CHEMBL4138313 (J Med Chem, 2018)
Calls of active or inactive are those of the source. The rule behind the calls is not given here.

What was measured:
[1] = Safety index, ratio compound EC50 to olaparib EC50 for BRCA1 deficient human UWB1.289 cells; assay type: ADME; details: BRCA1-deficient UWB1.289 cells, read-out: Ratio EC50
Procedure, shortened: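 UWB1.289 cells were grown in 1:1 MEGM (bullet kit) and RPMI 1640 with 10% FBS and 1% pen/strep, at 37 °C, 5% CO2 and 15% O2. Cells were seeded at 1,000 cells/well and dosed after 24 h at 100–0.016 µM for 4–7 days. Viability was read by CellTiter-Glo luminescence and normalised to the vehicle mean.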

[2] = Cytotoxicity against human BRCA1-restored UWB1.289 cells assessed as reduction in cell viability after 4 to 7 days by cell-titer glo assay; assay type: cell-based
[3] = molecular target: T1, Poly [ADP-ribose] polymerase tankyrase-1 (Homo sapiens, UniProt O95271); test: Inhibition of human N-terminal GST-tagged TNKS1 (1001 to 1327 residues) expressed in baculovirus infected sf9 cells using histone as substrate after 1 hr by streptavidin-horseradish peroxidase-based luminescence assay
T1 sequence (O95271 whole entry): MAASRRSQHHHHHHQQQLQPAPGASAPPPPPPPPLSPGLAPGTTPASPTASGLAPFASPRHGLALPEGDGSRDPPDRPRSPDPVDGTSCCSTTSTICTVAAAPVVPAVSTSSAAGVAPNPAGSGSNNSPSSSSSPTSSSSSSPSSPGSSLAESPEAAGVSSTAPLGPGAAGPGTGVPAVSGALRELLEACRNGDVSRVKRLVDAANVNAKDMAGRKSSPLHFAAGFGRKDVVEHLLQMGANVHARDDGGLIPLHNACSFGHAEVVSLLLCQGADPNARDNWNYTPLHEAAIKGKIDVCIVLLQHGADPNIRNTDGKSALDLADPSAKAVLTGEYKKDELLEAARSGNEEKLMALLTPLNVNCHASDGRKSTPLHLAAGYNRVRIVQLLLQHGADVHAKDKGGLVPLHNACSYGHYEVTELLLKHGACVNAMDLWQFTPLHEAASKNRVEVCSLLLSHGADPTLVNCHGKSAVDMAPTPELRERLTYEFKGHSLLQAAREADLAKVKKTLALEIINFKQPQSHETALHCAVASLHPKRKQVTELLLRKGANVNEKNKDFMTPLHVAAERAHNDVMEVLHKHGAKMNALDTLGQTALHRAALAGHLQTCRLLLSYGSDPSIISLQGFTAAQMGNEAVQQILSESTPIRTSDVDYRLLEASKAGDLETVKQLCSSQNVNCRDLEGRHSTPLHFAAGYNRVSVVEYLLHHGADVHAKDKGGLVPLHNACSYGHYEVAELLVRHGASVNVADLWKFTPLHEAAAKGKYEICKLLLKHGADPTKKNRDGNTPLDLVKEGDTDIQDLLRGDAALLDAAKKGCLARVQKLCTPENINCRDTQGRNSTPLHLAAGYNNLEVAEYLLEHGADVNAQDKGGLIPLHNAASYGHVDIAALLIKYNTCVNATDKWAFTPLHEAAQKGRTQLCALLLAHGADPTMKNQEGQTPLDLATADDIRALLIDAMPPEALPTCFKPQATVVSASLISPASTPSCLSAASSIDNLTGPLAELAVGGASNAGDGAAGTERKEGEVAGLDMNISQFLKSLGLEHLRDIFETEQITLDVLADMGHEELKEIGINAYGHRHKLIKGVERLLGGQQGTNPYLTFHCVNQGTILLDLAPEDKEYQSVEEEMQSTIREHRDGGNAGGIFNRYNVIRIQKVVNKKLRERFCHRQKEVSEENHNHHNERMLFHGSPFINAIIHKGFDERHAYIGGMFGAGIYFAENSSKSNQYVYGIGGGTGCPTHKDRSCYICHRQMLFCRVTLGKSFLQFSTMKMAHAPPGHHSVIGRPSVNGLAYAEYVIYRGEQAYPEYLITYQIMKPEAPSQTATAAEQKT

[4] = Cytotoxicity against human BRCA1-deficient UWB1.289 cells assessed as reduction in cell viability after 4 to 7 days by cell-titer glo assay; assay type: cell-based
[5] = molecular target: T2, Poly [ADP-ribose] polymerase 1 (Homo sapiens, UniProt P09874); test: Binding affinity to PARP1 in human OVCAR8 cells assessed as reduction in [125I]-KX1 binding by gamma counting analysis; assay type: cell-based
T2 sequence (P09874 whole entry, the tested form may be a part): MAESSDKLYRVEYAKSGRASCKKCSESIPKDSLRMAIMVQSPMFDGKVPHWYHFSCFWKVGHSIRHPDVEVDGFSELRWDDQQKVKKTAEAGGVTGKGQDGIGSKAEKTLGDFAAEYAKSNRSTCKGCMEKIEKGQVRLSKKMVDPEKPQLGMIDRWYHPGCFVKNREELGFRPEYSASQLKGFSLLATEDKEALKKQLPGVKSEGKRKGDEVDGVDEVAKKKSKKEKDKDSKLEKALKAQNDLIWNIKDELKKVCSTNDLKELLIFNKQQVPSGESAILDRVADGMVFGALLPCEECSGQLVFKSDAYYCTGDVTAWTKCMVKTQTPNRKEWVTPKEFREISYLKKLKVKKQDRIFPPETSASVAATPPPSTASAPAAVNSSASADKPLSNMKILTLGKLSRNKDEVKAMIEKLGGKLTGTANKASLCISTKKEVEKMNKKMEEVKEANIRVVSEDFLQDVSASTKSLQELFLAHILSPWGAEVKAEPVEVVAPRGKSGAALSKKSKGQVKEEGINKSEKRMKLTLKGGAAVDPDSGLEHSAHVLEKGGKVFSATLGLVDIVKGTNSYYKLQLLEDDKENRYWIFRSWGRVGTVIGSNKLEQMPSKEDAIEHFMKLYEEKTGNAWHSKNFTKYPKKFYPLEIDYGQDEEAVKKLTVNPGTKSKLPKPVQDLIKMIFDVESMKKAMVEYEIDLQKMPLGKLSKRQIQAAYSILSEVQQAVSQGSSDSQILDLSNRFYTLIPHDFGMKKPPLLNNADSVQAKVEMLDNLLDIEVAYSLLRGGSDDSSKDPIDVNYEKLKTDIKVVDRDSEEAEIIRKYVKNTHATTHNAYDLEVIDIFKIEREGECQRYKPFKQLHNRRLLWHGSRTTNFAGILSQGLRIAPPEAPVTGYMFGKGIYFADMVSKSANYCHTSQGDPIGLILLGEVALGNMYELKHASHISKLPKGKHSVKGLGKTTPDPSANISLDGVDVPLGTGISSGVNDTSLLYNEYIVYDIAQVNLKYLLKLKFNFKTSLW

[6] = molecular target: T3, Poly [ADP-ribose] polymerase tankyrase-2 (Homo sapiens, UniProt Q9H2K2); test: Inhibition of human N-terminal GST-tagged TNKS2 (667 to 1166 residues) expressed in baculovirus infected sf9 cells using histone as substrate after 1 hr by streptavidin-horseradish peroxidase-based luminescence assay
T3 sequence (Q9H2K2 whole entry): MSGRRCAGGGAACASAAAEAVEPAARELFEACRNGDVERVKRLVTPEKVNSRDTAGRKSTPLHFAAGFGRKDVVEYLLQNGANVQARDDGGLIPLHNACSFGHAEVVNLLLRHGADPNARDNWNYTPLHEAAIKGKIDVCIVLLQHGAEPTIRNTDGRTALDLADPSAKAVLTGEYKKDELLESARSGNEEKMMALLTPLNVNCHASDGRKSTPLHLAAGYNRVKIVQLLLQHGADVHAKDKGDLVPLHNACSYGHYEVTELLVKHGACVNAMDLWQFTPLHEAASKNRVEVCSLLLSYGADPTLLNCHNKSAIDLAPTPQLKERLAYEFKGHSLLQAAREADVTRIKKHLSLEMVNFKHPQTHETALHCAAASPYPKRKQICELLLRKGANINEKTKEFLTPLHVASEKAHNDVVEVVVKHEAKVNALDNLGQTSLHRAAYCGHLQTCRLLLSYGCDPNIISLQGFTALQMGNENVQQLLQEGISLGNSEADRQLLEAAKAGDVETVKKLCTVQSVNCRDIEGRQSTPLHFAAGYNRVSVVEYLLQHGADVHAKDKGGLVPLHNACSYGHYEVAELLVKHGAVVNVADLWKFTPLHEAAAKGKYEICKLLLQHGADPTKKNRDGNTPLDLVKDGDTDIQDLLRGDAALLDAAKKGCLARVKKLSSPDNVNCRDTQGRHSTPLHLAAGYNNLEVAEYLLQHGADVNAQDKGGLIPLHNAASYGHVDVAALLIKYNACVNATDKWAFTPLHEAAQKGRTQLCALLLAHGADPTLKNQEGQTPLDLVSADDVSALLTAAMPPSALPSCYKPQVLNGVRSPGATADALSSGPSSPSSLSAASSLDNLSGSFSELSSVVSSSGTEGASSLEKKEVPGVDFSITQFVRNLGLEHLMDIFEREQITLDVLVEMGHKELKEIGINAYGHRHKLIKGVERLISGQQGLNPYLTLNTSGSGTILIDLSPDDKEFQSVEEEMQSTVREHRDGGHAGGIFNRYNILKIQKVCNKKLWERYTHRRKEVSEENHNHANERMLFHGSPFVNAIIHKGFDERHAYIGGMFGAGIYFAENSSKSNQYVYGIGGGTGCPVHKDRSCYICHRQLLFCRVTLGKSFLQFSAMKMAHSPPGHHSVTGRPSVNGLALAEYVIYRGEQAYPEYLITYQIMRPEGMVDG

[7] = molecular target: T4, Poly [ADP-ribose] polymerase tankyrase-2 (Homo sapiens) (UniProt Q9H2K2); test: Inhibition of human N-terminal GST-tagged TNKS2 (667 to 1166 residues) expressed in baculovirus infected sf9 cells at 10 uM using histone as substrate after 1 hr by streptavidin-horseradish peroxidase-based luminescence assay
T4 sequence (whole entry): T3 sequence (Q9H2K2 whole entry)
Procedure, shortened: (§1)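 Run by an outside contractor using PARP or TNKS kit protocols, in duplicate, at room temperature for 1 h in histone-coated wells. The Tris·HCl pH 8.0 reaction buffer held NAD+, biotinylated NAD+, activated DNA, enzyme and compound. Streptavidin-HRP was then added for 30 min at room temperature, followed by developer reagents and a luminescence read.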

MEF [8] = test: Cytotoxicity against mouse PARP1 deficient MEF cells assessed as reduction in cell viability after 4 to 7 days by cell-titer glo assay; assay type: cell-based
MEF [9] = test: Cytotoxicity against mouse PARP2 deficient MEF cells expressing PARP1 assessed as reduction in cell viability after 4 to 7 days by cell-titer glo assay; assay type: cell-based
MEF [10] = test: Cytotoxicity against mouse wild type MEF cells assessed as reduction in cell viability after 4 to 7 days by cell-titer glo assay; assay type: cell-based
MEF [11] = test: Cytotoxicity against mouse wild type MEF cells assessed as reduction in cell viability at 0.016 to 100 uM after 4 to 7 days by cell-titer glo assay; assay type: cell-based
Procedure, shortened: (§2)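 Cells kept at 37 °C, 5% CO2, 15% O2 in RPMI 1640 with 10% FBS and 1% penicillin/streptomycin. Seeded at 1,000 cells/well and dosed 24 h later at 100–0.016 µM. Exposure lasted 4–7 days, then viability was read by CellTiter Glo luminescence. Signal was normalized to percent survival against the mean of vehicle controls. Three repeat experiments.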

MEF [12] = test: Cytotoxicity against mouse PARP1 deficient MEF cells assessed as reduction in cell viability at 0.016 to 100 uM after 4 to 7 days by cell-titer glo assay; assay type: cell-based; procedure, shortened: as §2
[13] = Cytotoxicity against human OVCAR8 cells assessed as cell survival at 10 uM after 4 to 7 days by cell-titer glo assay; assay type: cell-based, OVCAR-8; details: OVCAR8 cells, read-out: Activity
[14] = molecular target: T2, Poly [ADP-ribose] polymerase 1; test: Inhibition of PARP1 (unknown origin) at 10 uM; procedure, shortened: as §1

| IC50 [3] [µM] | IC50 [5] [µM] | IC50 [6] [µM] | inhibition [7] | inhibition [14] | SMILES | selectivity ratio [1] | EC50 [2] [µM] | EC50 [4] [µM] | EC50 (MEF [8]) [µM] | EC50 (MEF [9]) [µM] | EC50 (MEF [10]) [µM] | Activity (MEF [11]) [%] | Activity (MEF [12]) [%] | viability at 10 µM [13] [%] |
| --- | --- | --- | --- | --- | --- | --- | --- | --- | --- | --- | --- | --- | --- | --- |
| 3 | 1.1 | 0.953 | Active | – | CC(C)(C)OC(=O)N1CCC2(CC1)CCN(C(=O)c1cc(Cc3n[nH]c(=O)c4ccccc34)ccc1F)C2 | 20 to 40 | 6.2 | 8.4 | 45.9 | 31.6 | 9.4 | – | – | – |
| 5.7 | – | 2.8 | Active | – | CC(C)(C)OC(=O)N1CCC2(CC1)CCN(C(=O)c1cc(Cc3n[nH]c(=O)c4ccccc34)ccc1F)CC2 | 20 to 40 | 4 | 2.7 | 43.4 | 19.2 | 16.9 | – | – | – |
| – | – | – | – | Active | O=C(c1cc(Cc2n[nH]c(=O)c3ccccc23)ccc1F)N1CC2(C1)CN(C(=O)C1CC1)C2 | 7 | 12.1 | 1.5 | – | 59.8 | – | < 50 | < 50 | 80 |
| 1 | – | 0.576 | Active | – | CC(C)(C)OC(=O)N1CCC2(CCN(C(=O)c3cc(Cc4n[nH]c(=O)c5ccccc45)ccc3F)C2)C1 (stereo unspecified) | 20 to 40 | 7.4 | 4.2 | 46.4 | 23.4 | 17.2 | – | – | – |
